Rows were chosen to be rich in hits. Some 2.6% of all compounds tested hit in one or more screens of this group.
proCasp7 act = counter-screen for procaspase-3 activators: activators of human procaspase-7; recombinant procaspase-7, Ac-DEVD-pNA absorbance 405 nm; D23A/D198A/D206A triple mutant, cannot self-cleave; scale: DMSO 0, 5 µM enzyme 100; P55210; hit rate 0.093% among 330,000; activation, % at 8.5 µM;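 active = percent activation above the screen-wide mean plus 3 SD, cut at about 25% in these data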
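Assay system: Uncleavable procaspase-7 mutant enzyme; Input: 2 µM procaspase-7 mutant as dispensed; Also added: DEVD-pNA substrate; Medium: Zinc-free HEPES pH 7.4 with 300 mM NaCl, 0.01% Triton X-100; Timing: 1 h compound preincubation, 2 h substrate cleavage, 25 °C; Measured by: Epi-absorbance of released pNA at 405 nm, two timepoints.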
AHR act = activators of human aryl hydrocarbon receptor | P35869 | AHR-responsive luciferase reporter cells, luminescence | activation, % at 5 µM | hit rate 2.5% among 320,000; in the data active = activation above about 47%
Target sequence (P35869 whole entry, looked up): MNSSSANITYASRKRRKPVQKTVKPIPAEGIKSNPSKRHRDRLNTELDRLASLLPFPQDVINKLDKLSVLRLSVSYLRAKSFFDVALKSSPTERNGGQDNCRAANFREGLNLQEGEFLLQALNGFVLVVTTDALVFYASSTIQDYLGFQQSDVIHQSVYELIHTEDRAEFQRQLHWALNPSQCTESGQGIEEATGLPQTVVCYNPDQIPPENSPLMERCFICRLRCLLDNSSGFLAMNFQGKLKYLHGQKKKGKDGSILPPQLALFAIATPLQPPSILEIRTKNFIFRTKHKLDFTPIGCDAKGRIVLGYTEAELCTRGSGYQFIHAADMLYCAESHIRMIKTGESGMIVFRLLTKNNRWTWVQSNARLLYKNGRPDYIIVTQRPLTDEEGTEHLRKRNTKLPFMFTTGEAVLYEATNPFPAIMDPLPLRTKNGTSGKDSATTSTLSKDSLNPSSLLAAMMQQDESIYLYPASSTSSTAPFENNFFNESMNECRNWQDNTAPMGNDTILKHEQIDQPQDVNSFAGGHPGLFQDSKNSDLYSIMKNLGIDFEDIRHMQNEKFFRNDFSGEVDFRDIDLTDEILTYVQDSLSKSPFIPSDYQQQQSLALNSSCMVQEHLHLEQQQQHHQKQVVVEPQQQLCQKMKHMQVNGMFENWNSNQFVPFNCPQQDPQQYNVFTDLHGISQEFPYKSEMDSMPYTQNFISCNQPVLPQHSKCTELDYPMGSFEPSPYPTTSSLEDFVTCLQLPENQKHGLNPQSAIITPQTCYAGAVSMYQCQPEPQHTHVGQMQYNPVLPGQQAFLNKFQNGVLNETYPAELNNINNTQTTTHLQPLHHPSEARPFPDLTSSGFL
procasp3 activ = procaspase-3 (human) activation. recombinant procaspase-3 D3A, Ac-DEVD-pNA absorbance 405 nm. activation, % at 8.5 µM. hit rate 0.11% among 330,000. AID 463141;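 active = activation above the mean of all tested compounds plus 3 SD, cut at about 21% in these data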
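Assay system – Procaspase-3 D3A mutant, all three cleavage aspartates alanine · Controls – DMSO-only low control, 5 µM PC-3 D3A high control · Schedule – 1 h compound preincubation, 2 h substrate hydrolysis at 25 °C · Signal – 405 nm absorbance of p-nitroaniline, reads at 0 and 120 min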
PolyA inh = inhibitors of polyadenylation in S. cerevisiae | AID 1875 | activity score, % at 12 µM | S. cerevisiae SKY197-pL101 polyadenylation reporter, beta-gal luminescence; efflux-impaired pdr1/pdr3 knockout yeast; score 100 = 6 SD above DMSO | hit rate 0.02% among 300,000;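 active = lowest replicate activity score at least 50, where 100 means six control SD above control mean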;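 also: yeast exposed to compound for 9 h at 30 °C; higher score means more reporter readthrough which indicates perturbed polyadenylation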
Each line names hits and unclear results; the compound was inactive in the other large screens.

CCCCn1c(SCC(=O)OCC)nc2c(sc(=S)n2-c2ccccc2OC)c1=O	none
COc1ccc(O)c(C(=O)c2cnn(C(=O)c3cccc(N(C)C)c3)c2)c1	none (no result: PolyA inh)
O=C(CN1CCOCC1)c1c[nH]c2ccccc12	none
CC(=O)c1c(C)[nH]c(C(=O)Nc2ccc(F)c(F)c2F)c1C	AHR act 61.8
CCN(C[C@H]1N[C@@](Cc2ccccc2)(C(=O)OC)[C@H]2C(=O)N(C)C(=O)[C@@H]12)S(=O)(=O)c1ccc(C(C)(C)C)cc1	none (no result: PolyA inh)
FC(F)Oc1ccc(-c2csc(=Nc3cccnc3)n2CC2CCCO2)cc1 (stereo not drawn)	AHR act 48.1
COc1cc(NC(=S)Nc2cccc(C)n2)cc(OC)c1OC	AHR act 68.9
CCCn1c2ccccc2c2nc3ccccc3nc21	AHR act 78.5
Fc1ccc(-c2csc(Nc3ccccn3)n2)c(F)c1	AHR act 78.2
COc1cc(OC)cc(C(=O)Nc2c(F)cccc2F)c1	AHR act 59
COC(=O)c1ccc(/C=C(\C#N)C(=O)NC(C)c2ccccc2)cc1 (stereo not drawn)	none
COc1cccc(OC)c1C(=O)O/N=C(\N)c1ccncc1	none
O=C(Nc1ccccc1N1CCOCC1)c1cccc([N+](=O)[O-])c1	AHR act 66.6
CC(=O)Oc1ccc(Cl)cc1/C=C/c1ccc2ccccc2n1	AHR act 71
COc1cccc([C@@H]2Oc3ccc(OC)cc3C(=O)[C@H]2OC(=O)NCc2ccc3c(c2)OCO3)c1	AHR act 54.1
CCOc1ccc(NC(=O)c2cc([N+](=O)[O-])ccc2N2CCOCC2)cc1	AHR act 74.2
Nn1c(COc2cccc(Cl)c2)nc2ccccc2c1=O	AHR act 57.9
FC(F)(F)c1ccc(-n2cnc3ccccc32)nc1	AHR act 65
CCCCC(=O)Nc1nn(CCC)c2nc3ccccc3cc12	AHR act 47.5
C(=N\Nc1nc2ccccc2[nH]1)/c1ccccn1	none (no result: proCasp7 act, AHR act, procasp3 activ)
CCOc1ccc(NC(=S)Nc2ccc3nsnc3c2)cc1	AHR act 50.7
CCCCNC1c2ccccc2C(=O)N1Cc1ccccc1 (stereo not drawn)	none
O=C(Nc1ccc(C(F)(F)F)cc1)c1ccccc1	AHR act 53.3 (no result: PolyA inh)
S=C(Nc1ccccc1)Nc1nc2ccccc2n1CCOc1ccc(Cl)cc1	AHR act 54.9
COc1ccccc1N/C=C/c1onc(C)c1[N+](=O)[O-]	AHR act 53.8
CCn1c(NC(=S)Nc2ccccc2)nc2ccccc21	AHR act 56.5
CN=c1sc2ccccc2n1CC(O)COCc1ccco1 (stereo not drawn)	none
COc1ccc2c3c(cccc13)C(=O)CC2	none (no result: proCasp7 act, AHR act, procasp3 activ)
Cc1ccccc1-c1ccc(/C=C2/SC(N3CCOCC3)=NC2=O)o1	none
CC(=O)Nc1ccc(N2CCc3c(C)c(C#N)c4nc5ccccc5n4c32)cc1	proCasp7 act 89.6, procasp3 activ 64.9
Cc1ccc(CNC(=O)CCS(=O)(=O)Cc2ccc(C)cc2)cc1	none
COc1ccccc1N(CC(O)Cn1c2ccccc2c2ccccc21)S(=O)(=O)c1ccccc1 (stereo not drawn)	none
COCC(C)NC(=O)CSc1nc2ccccc2c(=O)n1CCc1ccc(S(N)(=O)=O)cc1 (stereo not drawn)	none
O=C(CN1C(=O)CC(c2ccccc2)S(=O)(=O)c2ccccc21)N1CCCC1 (stereo not drawn)	none
Cn1c2ccccc2c2n[nH]c(=S)nc21	AHR act 75, PolyA inh inconclusive
Cc1ccsc1/C=N/Nc1nc2ccccc2s1	AHR act 70.5
Cc1cc(=O)c2c(C)nn(-c3ccccc3)c2[nH]1	none
Cn1c(N)c(C(=O)COC(=O)[C@@H]2CCCN2S(=O)(=O)c2ccc(Cl)cc2)c(=O)n(C)c1=O	none
O=C(/C=C/Nc1ccc(F)cc1F)c1ccco1	none
O=C(C[n+]1ccccn1)c1ccccc1	none
COc1ccc(CNC(=O)Cn2ncn3c(cc4ccccc43)c2=O)cc1	none
COc1ccc(C(=O)N2CCCC(CCC(=O)NCc3ccccc3F)C2)c(OC)n1 (stereo not drawn)	none
O=C(/C=C/c1c(Cl)nc2ccccn12)N1CCCCC1	AHR act 59
CCn1c(=N)n(CC(=O)c2ccc(OC)cc2)c2ccccc21	AHR act 66.4
Cc1ccc(S(=O)(=O)N(C)C)cc1NC(=S)Nc1cccc2ccccc12	AHR act 59
Cn1c(=O)c(-c2cc(=O)[nH][nH]2)c(O)c2ccccc21	AHR act 51.2
COc1ccc(C)cc1NC(=O)n1ncc2cc(Cl)ccc21	AHR act 56.0
CCOc1ccccc1N=Nc1c(C)[nH]n(C(N)=S)c1=O	AHR act 65
COc1ccc(OC)c(NC(=O)/C=C/c2ccccc2[N+](=O)[O-])c1	AHR act 70.9
CNC(=S)N(Cc1ccco1)Cc1cc2cc3c(cc2[nH]c1=O)OCCO3	none
S=c1[nH]nc(-c2cc(-c3ccccn3)nc3ccccc23)o1	AHR act 73.5
COC(=O)/C=c1/sc2nc3ccccc3n2c1=O	none
O=C(COc1ccccc1)Nc1nc(-c2ccncc2)cs1	none
Cc1ccc(C(=O)Nc2cccnc2)cc1S(=O)(=O)N1CCCC1	AHR act 54
COc1cccc([C@@H]2Oc3ccc(OC)cc3C(=O)[C@H]2OC(=O)Nc2cc(OC)c(OC)c(OC)c2)c1	none (no result: PolyA inh)
CC(=O)NC(Cc1c[nH]c2ccccc12)C(=O)N1CCN(S(=O)(=O)c2ccccc2)CC1 (stereo not drawn)	none (no result: PolyA inh)
Cc1cc(N/N=C/c2c[nH]c3ccccc23)c2ccccc2n1	AHR act 58.2
O=[N+]([O-])c1ccccc1Nc1nc(-c2cccnc2)cs1	AHR act 52.2
COc1ccc(CCNC(=O)CC(C)S(=O)(=O)c2ccc3c(c2)NC(=O)CO3)cc1OC (stereo not drawn)	none
COc1ccc(CNC(=O)C2CCC(CNS(=O)(=O)c3ccc(C)cc3)CC2)cc1 (stereo not drawn)	none
COc1cccc(-c2c(-c3cc(OC)cc(OC)c3)n(C)c3ccc(-c4cccc5[nH]ccc45)cc23)c1	none (no result: PolyA inh)
CCOC(=O)C1CCN(C(=O)Cn2c(=O)c3cccn3c3cccnc32)CC1	none
CCCc1c(C(=O)Nc2cc(C)on2)cnn1-c1ccccc1	none
CCCCn1c(N)c(N(CC(C)C)C(=O)c2cc(S(=O)(=O)N3CCOCC3)ccc2Cl)c(=O)[nH]c1=O	none
Cc1ccc(C(=O)NCCNS(=O)(=O)c2ccccc2)cn1	none
COc1ccc(NC(=O)COc2cccc(-n3cnnn3)c2)cc1Cl	none
Cc1ccc2c(c1)[nH]c1c(=O)n(Cc3ccccn3)cnc12	AHR act 49.1
CC(=O)c1cnc2c(-c3ccc(Cl)cc3)cnn2c1C	none (no result: PolyA inh)
O=[N+]([O-])c1ccc2c3n([n+]([O-])c2c1)CCN=C3c1ccc(Cl)cc1	AHR act 48.1

Screening results as filed in PubChem BioAssay.
